Measurements: ChEMBL document CHEMBL4602615, “Upregulation of p53 through induction of MDM2 degradation: Amino acid prodrugs of anthraquinone analogs” (Bioorg Med Chem Lett, 2020)
Values after ≈ are worked out from the molar mass of the structure shown. Active and inactive are the calls of the source. No cut-off for these calls is given here.

Columns and labels:
[1] = Prodrug conversion assessed as porcine liver Esterase-mediated compound hydrolysis by measuring half life by HPLC analysis; assay type: ADME, Sus scrofa; conditions: pig, isolated protein
In short: (§1)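 Amino-acid ester prodrugs incubated with the hydrolytic enzyme in PBS, pH 7.4, at 37 °C. Release of parent anthraquinone monitored by HPLC, and half-life derived.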

[2] = Cytotoxicity against human EU1 cells assessed as reduction in cell viability by WST8 assay; assay type: functional, cell-based; conditions: EU-1
In short: (§2)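 WST-8 viability read-out in HeLa cells and in an in-house established wild-type p53 leukemia line (EU-1). IC50 derived from the concentration–response data.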

[3] = Prodrug conversion in PBS buffer assessed as half life at pH 7.4 and 37 degC by HPLC analysis; assay type: physicochemical
[4] = Aqueous solubility of compound in PBS buffer at pH 7.4 by HPLC analysis; assay type: physicochemical
HeLa = experiment: Cytotoxicity against human HeLa cells assessed as reduction in cell viability by WST8 assay; assay type: functional, cell-based; in short: as §2
[5] = Prodrug conversion assessed as porcine pancreas Kallikrein-mediated compound hydrolysis by measuring half life by HPLC analysis; assay type: ADME, Sus scrofa; conditions: pig; in short: as §1
[6] = Prodrug conversion in cell culture media assessed as half life; assay type: physicochemical
[7] = molecular target: E3 ubiquitin-protein ligase Mdm2 (Homo sapiens) (UniProt Q00987); experiment: Induction of MDM2 degradation in human EU1 cells assessed as downregulation of MDM2 protein expression at 1 uM incubated for 4 to 16 hrs by Western blot analysis; assay type: cell-based
Sequence of E3 ubiquitin-protein ligase Mdm2 (Homo sapiens) (Q00987 whole entry, looked up): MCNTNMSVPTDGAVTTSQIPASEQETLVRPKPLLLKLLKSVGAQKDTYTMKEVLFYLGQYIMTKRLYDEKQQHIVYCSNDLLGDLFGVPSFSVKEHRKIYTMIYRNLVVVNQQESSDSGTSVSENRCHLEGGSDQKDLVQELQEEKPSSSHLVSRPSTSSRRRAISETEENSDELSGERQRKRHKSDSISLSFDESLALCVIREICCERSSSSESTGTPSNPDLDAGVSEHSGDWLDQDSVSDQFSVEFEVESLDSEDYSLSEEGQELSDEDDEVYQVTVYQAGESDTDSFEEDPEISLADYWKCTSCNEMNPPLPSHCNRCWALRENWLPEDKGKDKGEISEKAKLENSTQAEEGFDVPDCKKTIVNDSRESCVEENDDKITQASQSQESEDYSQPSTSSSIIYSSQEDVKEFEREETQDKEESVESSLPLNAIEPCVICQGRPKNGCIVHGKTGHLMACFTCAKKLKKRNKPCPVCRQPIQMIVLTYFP
In short: (§3)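 EU-1 is an in-house established leukemia line carrying wild-type p53. Cells were exposed across a series of concentrations and incubation times, then lysed. MDM2 and p53 protein levels were read by Western blot.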

[8] = molecular target: E3 ubiquitin-protein ligase Mdm2 (Homo sapiens) (UniProt Q00987); experiment: Induction of MDM2 degradation in human EU1 cells assessed as downregulation of MDM2 protein expression at 0.8 uM incubated for 15 hrs by Western blot analysis; assay type: cell-based; in short: as §3
[9] = molecular target: E3 ubiquitin-protein ligase Mdm2 (Homo sapiens) (UniProt Q00987); experiment: Induction of MDM2 degradation in human EU1 cells assessed as downregulation of MDM2 protein expression incubated for 15 hrs by Western blot analysis; assay type: cell-based; in short: as §3
[10] = molecular target: E3 ubiquitin-protein ligase Mdm2 (Homo sapiens) (UniProt Q00987); experiment: Induction of MDM2 degradation in human EU1 cells assessed as upregulation of p53 protein expression at 0.8 uM incubated for 15 hrs by Western blot analysis; assay type: cell-based; in short: as §3
[11] = molecular target: E3 ubiquitin-protein ligase Mdm2 (Homo sapiens) (UniProt Q00987); experiment: Induction of MDM2 degradation in human EU1 cells assessed as upregulation of p53 protein expression incubated for 15 hrs by Western blot analysis; assay type: cell-based; in short: as §3
[12] = molecular target: E3 ubiquitin-protein ligase Mdm2 (Homo sapiens) (UniProt Q00987); experiment: Induction of MDM2 degradation in human EU1 cells assessed as downregulation of MDM2 protein expression at 1 uM by Western blot analysis; assay type: cell-based; conditions: TDE = time-dependent effect; in short: as §3
[13] = molecular target: E3 ubiquitin-protein ligase Mdm2 (Homo sapiens) (UniProt Q00987); experiment: Induction of MDM2 degradation in human EU1 cells assessed as upregulation of p53 protein expression at 1 uM by Western blot analysis; assay type: cell-based; conditions: TDE = time-dependent effect; in short: as §3
[14] = molecular target: E3 ubiquitin-protein ligase Mdm2 (Homo sapiens) (UniProt Q00987); experiment: Induction of MDM2 degradation in human EU1 cells assessed as upregulation of p53 protein expression at 1 uM incubated for 4 to 8 hrs by Western blot analysis; assay type: cell-based; in short: as §3
[15] = Prodrug conversion in none-denaturated human EU1 cell lysates assessed as N-[4,5-bis(2-hydroxyethoxy)-9,10-dioxo-2-anthryl]-2-chloro-acetamide release measured within 15 mins by HPLC analysis; assay type: ADME, subcellular, Lysate; conditions: 0.25 h
In short: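 Prodrug incubated with non-denatured lysate of EU-1 cells, an in-house wild-type p53 leukemia line, to assess activation by cellular components. Read-out was cleavage of the amino acid ester bond releasing the parent anthraquinone, followed over time.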

[16] = PBS buffer, read-out: solubility

| Compound | t1/2 [1] [min] | IC50 [2] [µM] | t1/2 [3] [min] | solubility [4, 16] [mg/mL] | IC50 (HeLa) [µM] | t1/2 [5] [min] | solubility ([4]; buffer) [mg/mL] | t1/2 [6] [min] | Activity [7] | Activity [8] | Activity [9] | Activity [10] | Activity [11] | Activity [12] | Activity [13] | Activity [14] | Drug metabolism [15] |
| --- | --- | --- | --- | --- | --- | --- | --- | --- | --- | --- | --- | --- | --- | --- | --- | --- | --- |
| Cl.NC(=O)CC[C@H](N)C(=O)OCCOc1cccc2c1C(=O)c1c(OCCOC(=O)[C@@H](N)CCC(N)=O)cc(NC(=O)CCl)cc1C2=O | 73 | 1.45 | 137.1 | > 100 | 12.3 | 66.9 |  |  |  |  |  |  |  |  |  |  |  |
| O=C(CCl)Nc1cc(O)c2c(c1)C(=O)c1cccc(O)c1C2=O |  |  |  |  |  |  | 0.0085 (≈ 25.6 µM) |  |  |  |  |  |  |  |  |  |  |
| Cl.NCC(=O)OCCOc1cccc2c1C(=O)c1c(OCCOC(=O)CN)cc(NC(=O)CCl)cc1C2=O | 10.1 | 1.1 | 31.5 | > 100 | 3.66 | 35.9 |  | 19.3 |  |  |  |  |  |  |  |  |  |
| O=C(CCl)Nc1cc(OCCO)c2c(c1)C(=O)c1cccc(OCCO)c1C2=O |  | 0.89 |  |  | 3.76 |  | 0.06 (≈ 143 µM) |  | Active | Active | Dose-dependent effect | Active | Dose-dependent effect | Tde | Tde | Active |  |
| CC[C@H](C)[C@H](N)C(=O)OCCOc1cccc2c1C(=O)c1c(OCCOC(=O)[C@@H](N)[C@@H](C)CC)cc(NC(=O)CCl)cc1C2=O.Cl | 24.3 | 1.14 | 154.5 | > 100 | 5.75 | 48.4 |  |  |  |  |  |  |  |  |  |  |  |
| Cl.NCCCC[C@H](N)C(=O)OCCOc1cccc2c1C(=O)c1c(OCCOC(=O)[C@@H](N)CCCCN)cc(NC(=O)CCl)cc1C2=O | 44.2 | 1.28 | 140.8 | > 100 | 10.7 | 2.4 |  |  |  |  |  |  |  |  |  |  |  |
| Cl.N=C(N)NCCC[C@H](N)C(=O)OCCOc1cccc2c1C(=O)c1c(OCCOC(=O)[C@@H](N)CCCNC(=N)N)cc(NC(=O)CCl)cc1C2=O | 63 | 2.07 | 187.1 | > 100 | 13 | 0.2 |  |  |  |  |  |  |  |  |  |  |  |
| CSCC[C@H](N)C(=O)OCCOc1cccc2c1C(=O)c1c(OCCOC(=O)[C@@H](N)CCSC)cc(NC(=O)CCl)cc1C2=O.Cl | 3.7 | 1.24 | 44.8 | > 100 | 7.07 | 12 |  |  |  |  |  |  |  |  |  |  |  |
| CC(C)[C@H](N)C(=O)OCCOc1cccc2c1C(=O)c1c(OCCOC(=O)[C@@H](N)C(C)C)cc(NC(=O)CCl)cc1C2=O.Cl | 25.3 | 1.08 | 147.7 | > 100 | 4.15 | 126.3 |  |  |  |  |  |  |  |  |  |  | Metabolite_Detected |
| C[C@H](N)C(=O)OCCOc1cccc2c1C(=O)c1c(OCCOC(=O)[C@H](C)N)cc(NC(=O)CCl)cc1C2=O.Cl | 6.2 | 1.66 | 100.9 | > 100 | 8.21 | 24.7 |  |  |  |  |  |  |  |  |  |  |  |
| Cl.N[C@@H](Cc1ccc(O)cc1)C(=O)OCCOc1cccc2c1C(=O)c1c(OCCOC(=O)[C@@H](N)Cc3ccc(O)cc3)cc(NC(=O)CCl)cc1C2=O | 1.7 | 1.27 | 70.6 | > 100 | 5.4 | 6.5 |  |  |  |  |  |  |  |  |  |  |  |
| Cl.N[C@@H](CCC(=O)O)C(=O)OCCOc1cccc2c1C(=O)c1c(OCCOC(=O)[C@@H](N)CCC(=O)O)cc(NC(=O)CCl)cc1C2=O | 117.9 | 3.21 | 268.6 | > 100 | 9.11 | 110 |  | 156.1 |  |  |  |  |  |  |  |  |  |
| CC(C)C[C@H](N)C(=O)OCCOc1cccc2c1C(=O)c1c(OCCOC(=O)[C@@H](N)CC(C)C)cc(NC(=O)CCl)cc1C2=O.Cl | 2.5 | 1.17 | 127.7 | > 100 | 2.8 | 39.6 |  |  |  |  |  |  |  |  |  |  |  |
| Cl.N[C@@H](Cc1ccccc1)C(=O)OCCOc1cccc2c1C(=O)c1c(OCCOC(=O)[C@@H](N)Cc3ccccc3)cc(NC(=O)CCl)cc1C2=O | 1 | 1.23 | 73.7 |  | 5.64 | 6.5 | 703 |  |  |  |  |  |  |  |  |  |  |
